Laboratory results published in ChEMBL document CHEMBL1147905, “Novel thyroid hormone receptor antagonists with an N-alkylated diphenylamine skeleton” (Bioorg Med Chem, 2007).
The source made the active and inactive calls. The calls are words filed in the database; no cut-off is given here.

Key:
Format in all cases: functional, cell-based
Details in all cases: COS-1
[1] = biological target: T1, Thyroid hormone receptor alpha (Homo sapiens) (UniProt P10827); test: Agonist activity at human thyroid hormone receptor alpha-1 expressed in COS1 cells by transactivation assay after 40 hrs
T1 sequence (whole entry): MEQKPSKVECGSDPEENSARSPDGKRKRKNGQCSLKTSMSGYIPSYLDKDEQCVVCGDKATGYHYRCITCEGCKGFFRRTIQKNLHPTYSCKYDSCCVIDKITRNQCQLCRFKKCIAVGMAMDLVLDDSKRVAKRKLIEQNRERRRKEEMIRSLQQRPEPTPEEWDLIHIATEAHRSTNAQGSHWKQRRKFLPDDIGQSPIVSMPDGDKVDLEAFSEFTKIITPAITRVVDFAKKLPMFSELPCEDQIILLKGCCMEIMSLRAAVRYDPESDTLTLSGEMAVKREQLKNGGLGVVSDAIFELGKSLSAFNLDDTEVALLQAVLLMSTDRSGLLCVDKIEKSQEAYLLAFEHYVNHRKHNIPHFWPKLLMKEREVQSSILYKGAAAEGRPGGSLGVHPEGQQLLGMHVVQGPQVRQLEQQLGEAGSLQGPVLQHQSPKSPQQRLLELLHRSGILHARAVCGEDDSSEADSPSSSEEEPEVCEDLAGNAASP
Outline: (§1)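 COS-1 cells were seeded at 8 × 10⁴ per well in 5% FBS/DMEM and grown overnight at 37 °C, 5% CO₂. In serum-free DMEM with Lipofectamine 2000 they were transfected with pCMX-hTRα1 (α1) or pCDNA-hTRβ1 (β1) (100 ng), (TREpal)₃-TKLUC reporter (200 ng) and pCMVβ reference. After 4–5 h, charcoal-dextran FBS medium and compounds (final 0.5% EtOH) were added for 40 h. Read-out was luciferase normalised to β-galactosidase.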

[2] = biological target: T2, Thyroid hormone receptor beta (Homo sapiens) (UniProt P10828); test: Agonist activity at human thyroid hormone receptor beta-1 expressed in COS1 cells by transactivation assay after 40 hrs; outline: as §1
T2 sequence (whole entry): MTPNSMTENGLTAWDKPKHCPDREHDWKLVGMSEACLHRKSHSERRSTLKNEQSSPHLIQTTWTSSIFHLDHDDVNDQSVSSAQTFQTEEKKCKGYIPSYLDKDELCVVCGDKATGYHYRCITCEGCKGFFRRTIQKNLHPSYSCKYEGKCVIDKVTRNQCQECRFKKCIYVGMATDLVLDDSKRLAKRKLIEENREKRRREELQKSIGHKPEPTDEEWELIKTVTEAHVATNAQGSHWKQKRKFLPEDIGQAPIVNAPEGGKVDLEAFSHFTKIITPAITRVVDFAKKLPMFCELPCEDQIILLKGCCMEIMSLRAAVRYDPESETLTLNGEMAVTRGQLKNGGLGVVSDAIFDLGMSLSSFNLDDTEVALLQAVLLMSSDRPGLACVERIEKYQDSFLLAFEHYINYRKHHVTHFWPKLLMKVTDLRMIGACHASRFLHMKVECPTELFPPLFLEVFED

[3] = biological target: T1, Thyroid hormone receptor alpha (Homo sapiens); test: Antagonist activity at human thyroid hormone receptor alpha-1 expressed in COS1 cells by transactivation assay after 40 hrs
Outline: (§2)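 Same COS-1 transfection (pCMX-hTRα1 or pCDNA-hTRβ1 with (TREpal)₃-TKLUC and pCMVβ) and 40 h treatment in charcoal-dextran FBS medium, 0.5% EtOH final. Compounds were added alongside 3 × 10⁻⁹ M T₃. Luciferase was normalised to β-galactosidase and expressed as percent of the T₃-alone value (100%). Means ± SD, n = 3.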

[4] = biological target: T2, Thyroid hormone receptor beta (Homo sapiens); test: Antagonist activity at human thyroid hormone receptor beta-1 expressed in COS1 cells by transactivation assay after 40 hrs; outline: as §2

Compound	Activity [1]	Activity [2]	Activity [3]	Activity [4]
Cc1cc(CC2SC(=O)NC2=O)cc(C)c1N(C)c1ccc(O)c(C(C)C)c1 (stereo not drawn)	Active	Active	inactive	inactive
CCCCCCN(c1ccc(O)c(C(C)C)c1)c1c(C)cc(CC2SC(=O)NC2=O)cc1C (stereo not drawn)	inactive	inactive	Active	Active
Cc1cc(CC2SC(=O)NC2=O)cc(C)c1N(Cc1ccccc1)c1ccc(O)c(C(C)C)c1 (stereo not drawn)	inactive	inactive	Active	Active
Cc1cc(CC2SC(=O)NC2=O)cc(C)c1N(CC1CC1)c1ccc(O)c(C(C)C)c1 (stereo not drawn)	inactive	inactive	Active	Active
Cc1cc(CC2SC(=O)NC2=O)cc(C)c1N(CC1CCCCC1)c1ccc(O)c(C(C)C)c1 (stereo not drawn)	inactive	inactive	Active	Active

Next, values leading:

Activity [1]	Activity [2]	Activity [3]	Activity [4]	Compound
inactive	inactive	Active	Active	CC(C)=CCN(c1ccc(O)c(C(C)C)c1)c1c(C)cc(CC2SC(=O)NC2=O)cc1C (stereo not drawn)
inactive	inactive	Active	Active	Cc1cc(CC2SC(=O)NC2=O)cc(C)c1N(CC(C)C)c1ccc(O)c(C(C)C)c1 (stereo not drawn)
